This passage reports Activity results from ChEMBL document CHEMBL2163188, “Discovery of piragliatin--first glucokinase activator studied in type 2 diabetic patients” (J Med Chem, 2012).

In series [1] the test system is Rattus norvegicus. As to the kind of experiment: Hepatic toxicity in Wistar rat assessed as increase in serum triglyceride level at 600 mg/kg, po administered as single dose after 5 days […]. Also on record: dose 600 mg/kg, route oral. The following applies: in vivo, 120 h. The series is classed as organism-based. In short, it runs like this: (§1)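 Male Wistar rats, three per group (vehicle or test compound), given a single oral dose of 300 or 600 mg/kg. Serum triglycerides were measured. Liver sections were stained with H&E and Oil Red O to assess lipidosis.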

In series [2] the test system is Rattus norvegicus. Nature of the series: Antidiabetic activity in Wistar rat assessed as reduction of glucose level at 250 mg/kg, po qd for 5 days measured in day 3. The series is classed as functional, organism-based. Also on record: dose 250 mg/kg. In short, it runs like this: (§2)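 Five-day rat study with daily oral dosing. Blood glucose was measured on day 3. Hepatic lipidosis was assessed at study end by Oil Red O staining of liver.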

Series [3] relates to Rattus norvegicus. Nature of the series: Hepatic toxicity in Wistar rat assessed as lipidosis at 600 mg/kg, po administered as single dose by Oil Red O staining. The following applies: in vivo.
The subject of series [4] is Rattus norvegicus. Nature of the series: Hepatic toxicity in Wistar rat assessed as lipidosis at 250 mg/kg, po qd for 5 days by Oil Red O staining. The series is classed as organism-based. Also on record: dose 250 mg/kg, route oral. Conditions: in vivo, 120 h. In a few lines: as §2
For series [5], the system named is Rattus norvegicus. As to the kind of experiment: Antidiabetic activity in Wistar rat assessed as reduction of glucose level at 600 mg/kg, po administered as single dose after 5 days measured on day 3. Type of series: functional, organism-based. Further details: dose 600 mg/kg.
In series [6] the test system is Rattus norvegicus. Nature of the series: Hepatic toxicity in Wistar rat assessed as periportal hepatocellular microvesicular lipidosis at 600 mg/kg, po administered as single dose after 5 days by hematoxylin and eosin staining. The series is classed as organism-based. Further details: dose 600 mg/kg, route oral. The following applies: in vivo, 120 h. In short, it runs like this: as §1

For series [7], the system named is Mus musculus. Nature of the series: Antidiabetic activity in po dosed DIO C57Bl/6J mouse assessed as reduction of fasting and postprandial glucose level administered 1 hr before glucose challenge by OGTT. The series is classed as functional, organism-based. In a few lines: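 Male DIO C57Bl/6J mice were fasted overnight and dosed orally at 5, 10 or 15 mg/kg in Gelucire44/14:ethanol:PEG400 (4:66:30 v/w/v). An oral glucose challenge of 1 g/kg followed 1 h later. Tail-snip blood glucose was read on a YSI analyzer up to 120 min. Food was withheld throughout; n = 6 per time point; means ± SD; Student's t test.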

In series [8] the target is T1, Hexokinase-4 (Homo sapiens) (UniProt P35557).
T1 sequence (whole entry): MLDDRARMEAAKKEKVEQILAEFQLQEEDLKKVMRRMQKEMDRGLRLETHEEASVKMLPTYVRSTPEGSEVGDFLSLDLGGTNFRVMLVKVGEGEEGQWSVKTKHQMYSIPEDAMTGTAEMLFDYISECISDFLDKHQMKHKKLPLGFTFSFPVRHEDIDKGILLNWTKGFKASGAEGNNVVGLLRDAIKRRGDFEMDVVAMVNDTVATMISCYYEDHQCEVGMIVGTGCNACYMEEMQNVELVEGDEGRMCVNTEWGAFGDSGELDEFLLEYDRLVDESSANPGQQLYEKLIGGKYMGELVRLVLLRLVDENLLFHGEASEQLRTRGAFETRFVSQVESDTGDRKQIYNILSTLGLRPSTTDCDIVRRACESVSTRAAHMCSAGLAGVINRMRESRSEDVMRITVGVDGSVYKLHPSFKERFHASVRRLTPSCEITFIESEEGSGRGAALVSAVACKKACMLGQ
Nature of the series: Activation of human recombinant glucokinase assessed as concentration required for 1.5 fold increase in enzymatic activity. In short, it runs like this:
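Human recombinant GK; activator at fixed concentrations from ∼0.010 to 30 μM, each in duplicate, with glucose held at 5 mM. SC1.5 is the activator concentration giving a 1.5-fold rise in enzymatic activity over untreated GK. Assay CV was about 15%.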

Each structure is given as a SMILES string. Active and inactive are the calls of the source. The calls are words filed in the database; no cut-off is given here.

With `CS(=O)(=O)c1ccc([C@H](CC2CCCC2)C(=O)Nc2nccs2)cc1`, the Activity in series [1] was 600%; in series [3], “Toxic”; in series [4], “Toxic”; in series [6], “Toxic”. Also, the result in series [2] and in series [5] was inactive.
On to `CS(=O)(=O)c1ccc([C@@H](CC2CCCC2)C(=O)Nc2cnccn2)cc1Cl`, for which the outcome in series [7] was Active. For the same compound, the Activity in series [8] stood at 0.14 µM.
